Source: ChEMBL document CHEMBL1152771, “Identification of Shc Src homology 2 domain-binding peptoid-peptide hybrids” (J Med Chem, 2009)
Activity calls are given as the source filed them. The calls are words filed in the database; no cut-off is given here. Where a SMILES comes first, the peptide text is derived from it. [ ]: non-standard residue; d: D form. The star is where a group is joined. X2 = O=C(c1cc(N=C=S)ccc1-c1c2ccc(=O)cc-2oc2cc(O)ccc12)*; pY = N[C@@H](Cc1ccc(OP(=O)(O)O)cc1)C(=O)O; GABA = NCCCC(=O)O

Experiments:
[1] = target: T1, SHC-transforming protein 1 (Homo sapiens) (UniProt P29353); experiment: Inhibition of Shc Src homology 2 domain binding to cMet expressed in human B5/589 cells at 10 uM; assay type: cell-based
T1 sequence (whole entry): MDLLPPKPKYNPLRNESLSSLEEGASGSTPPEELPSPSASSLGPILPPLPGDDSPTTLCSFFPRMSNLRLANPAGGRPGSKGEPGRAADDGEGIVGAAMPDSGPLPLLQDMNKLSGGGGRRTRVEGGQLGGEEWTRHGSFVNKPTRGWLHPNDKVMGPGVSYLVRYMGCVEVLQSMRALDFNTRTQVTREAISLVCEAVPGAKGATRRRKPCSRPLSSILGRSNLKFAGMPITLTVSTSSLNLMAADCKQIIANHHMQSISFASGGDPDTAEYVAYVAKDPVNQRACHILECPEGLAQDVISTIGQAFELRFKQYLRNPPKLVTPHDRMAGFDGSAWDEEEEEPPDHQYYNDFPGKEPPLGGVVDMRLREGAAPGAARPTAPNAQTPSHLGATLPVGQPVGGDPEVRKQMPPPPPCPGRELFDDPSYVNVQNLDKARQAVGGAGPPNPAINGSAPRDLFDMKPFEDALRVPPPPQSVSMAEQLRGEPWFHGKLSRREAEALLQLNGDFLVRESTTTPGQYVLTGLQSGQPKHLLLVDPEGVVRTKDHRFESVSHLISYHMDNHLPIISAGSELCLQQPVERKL
Outline: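 B5/589 human mammary epithelial cells serum-starved 48 h, then exposed 1 h to peptide (10 μM) or none. HGF stimulation at 50 ng/mL for 20 min, then lysis in cold detergent buffer (pH 7.4). c-Met captured with biotinylated antibody on streptavidin resin; co-precipitated Shc and recovered c-Met detected by SDS-PAGE and immunoblot with chemiluminescence.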

[2] = target: T1, SHC-transforming protein 1 (Homo sapiens); experiment: (§1) Binding affinity to Shc Src homology 2 domain by fluorescence anisotropy
Outline: (§2)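 Direct binding: 5 nM N-terminal fluorescein-labelled peptide in 10 mM HEPES, 150 mM NaCl pH 7.5 with 10% (v/v) DMSO; Shc SH2 protein serially diluted from 100 μM. Excitation 485 nm, parallel and perpendicular emission at 535 nm. Kd from fitting anisotropy versus protein concentration to a single-site binding model.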

[3] = target: T2, SHC-transforming protein 1 (Homo sapiens, UniProt P29353); experiment: as §1; outline: as §2
T2 sequence (P29353 whole entry): T1 sequence (whole entry)

For `CC(=O)N[C@@H](CCCNC(=N)N)C(=O)N[C@@H](CCCNC(=N)N)C(=O)N[C@@H](CCCNC(=N)N)C(=O)N[C@@H](CCCNC(=N)N)C(=O)N[C@@H](CCCNC(=N)N)C(=O)N[C@@H](CCCNC(=N)N)C(=O)N[C@@H](CCCNC(=N)N)C(=O)N[C@@H](CCCNC(=N)N)C(=O)NCCOCCOCCOCCNC(=O)[C@H](CO)NC(=O)[C@H](CC(C)C)NC(=O)CNC(=O)[C@H](CCC(N)=O)NC(=O)[C@H](Cc1ccc(OP(=O)(O)O)cc1)NC(=O)CCCCNC(=O)c1cc(N=C=S)ccc1-c1c2ccc(=O)cc-2oc2cc(O)ccc12`, the Activity [1] was “Active”.

`CC[C@H](C)[C@H](NC(=O)[C@H](CCCCN)NC(=O)[C@@H](NC(=O)[C@H](CCC(N)=O)NC(=O)[C@H](CCCNC(=N)N)NC(C)=O)[C@@H](C)CC)C(=O)N[C@@H](Cc1c[nH]c2ccccc12)C(=O)N[C@@H](Cc1ccccc1)C(=O)N[C@@H](CCC(N)=O)C(=O)N[C@@H](CC(N)=O)C(=O)N[C@@H](CCCNC(=N)N)C(=O)N[C@@H](CCCNC(=N)N)C(=O)N[C@@H](CCSC)C(=O)N[C@@H](CCCCN)C(=O)N[C@@H](Cc1c[nH]c2ccccc12)C(=O)N[C@@H](CCCCN)C(=O)N[C@@H](CCCCN)C(=O)NCCOCCOCCOCCNC(=O)[C@H](CO)NC(=O)[C@H](CC(C)C)NC(=O)CNC(=O)[C@H](CCC(N)=O)NC(=O)[C@H](Cc1ccc(OP(=O)(O)O)cc1)NC(=O)CCCCNC(=O)c1cc(N=C=S)ccc1-c1c2ccc(=O)cc-2oc2cc(O)ccc12` was tested, and the Activity [1] was “Active”.

`CC(C)C[C@H](NC(=O)CNC(=O)[C@H](CCC(N)=O)NC(=O)[C@H](Cc1ccc(OP(=O)(O)O)cc1)NC(=O)[C@H](CC(C)C)NC(=O)CNC(=O)c1cc(N=C=S)ccc1-c1c2ccc(=O)cc-2oc2cc(O)ccc12)C(=O)N[C@@H](CO)C(N)=O` (HELM PEPTIDE1{[O=C(c1cc(N=C=S)ccc1-c1c2ccc(=O)cc-2oc2cc(O)ccc12)[*:2]].G.L.[O=C([C@H](Cc1ccc(OP(=O)(O)O)cc1)N[*:1])[*:2]].Q.G.L.S.[am]}$$$$V2.0) was tested, and the Activity [2] was “inactive”.

With `CC(C)C[C@H](NC(=O)CNC(=O)[C@H](CCC(N)=O)NC(=O)[C@H](Cc1ccc(OP(=O)(O)O)cc1)NC(=O)CNC(=O)c1cc(N=C=S)ccc1-c1c2ccc(=O)cc-2oc2cc(O)ccc12)C(=O)N[C@@H](CO)C(N)=O` (HELM PEPTIDE1{[O=C(c1cc(N=C=S)ccc1-c1c2ccc(=O)cc-2oc2cc(O)ccc12)[*:2]].G.[O=C([C@H](Cc1ccc(OP(=O)(O)O)cc1)N[*:1])[*:2]].Q.G.L.S.[am]}$$$$V2.0) the Activity [2] was “inactive”.

For `CC(C)C[C@H](NC(=O)CNC(=O)[C@H](CCC(N)=O)NC(=O)[C@H](Cc1ccc(OP(=O)(O)O)cc1)NC(=O)CCCNC(=O)c1cc(N=C=S)ccc1-c1c2ccc(=O)cc-2oc2cc(O)ccc12)C(=O)N[C@@H](CO)C(N)=O` ({X2-GABA}-[pY]QGLS-NH2), the Kd [3] was 7.2 µM.
